# The list is not random: actives were taken first. Their share in the collection is about 5.1%.
# STAT3 inh-1 – inhibitors of IL-6 induced STAT3 signaling | 0.89% of 190,000 active | inhibition, % at 5.5 µM | U3A cells, IL-6 STAT3-luciferase reporter, luminescence; host cell line lacks STAT1;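 active = inhibition above the mean inhibition across all screened compounds plus 3 SD, cut at about 44% in these data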;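 note: 0% = DMSO only wells and 100% = 100 µM nifuroxazide control wells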
# STAT1 inh – STAT1 signaling inhibition; NIH 3T3 STAT1-luciferase reporter, IFN-gamma, luminescence; inhibition, % at 5.5 µM; 0.35% of 200,000 active;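 active = inhibition above a set limit, the mean inhibition across all tested compounds plus 3 SD, cut at about 34% in these data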;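 note: 0% = IFN-gamma with DMSO and 100% = IFN-gamma with 300 µM nifuroxazide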
# APP 5'UTR act – activates APP 5'UTR luciferase reporter; SH-SY5Y APP 5'UTR luciferase reporter, luminescence; zero percent = DMSO vehicle wells; AID 1276; activation, % at 2 µM; 1% of 190,000 active;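 active = activation above a set limit, based on mean plus 3 SD of controls, cut at about 140% in these data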
# NF-kB neuron act – NF-kB expression increase, human neuronal cells. NF-kB reporter expression; hits give high values. fold change at 12.5 µM. 1.6% of 190,000 active. AID 1239; in the data active = fold change above about 3.3
# STAT3 act-1 – activators of IL-6 induced STAT3 signaling; U3A cells, IL-6 STAT3-luciferase reporter, luminescence; 100% = signal with IL-6 EC80 alone; 0.91% of 190,000 active; activation (% of control), % at 5.6 µM;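 active = activation above the screen-wide mean of compound activation plus 3 SD, cut at about 130% in these data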;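 note: 0% = background luminescence of wells with medium and substrate only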
#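 System – human U3A cells carrying STAT3-luciferase construct · Probe or stimulus – Interleukin-6, 33 ng/mL · Schedule – compound 1 h, then IL-6 6 h at 37 °C · Signal – luminescence from STAT3-driven luciferase reporter · Evaluation – percent of IL-6-only median luminescence · Benchmarks – IL-6-only high control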
# STAT1 act-1 – increases IFN-gamma driven STAT1 reporter signal. AID 932. activation (% of control), % at 5.5 µM. NIH 3T3 STAT1-luciferase reporter, luminescence; 100% = IFN-gamma alone, no compound. 2.6% of 200,000 active;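 active = activation above the screen-wide mean activation plus 3 SD, cut at about 130% in these data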;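 note: raw ratio to IFN-gamma control signal so 100% means no change and 0% no light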
# STAT3 inh-2 – STAT3 inhibition, confirmation assay; shares compounds with STAT3 inh-1; U3A cells, IL-6 STAT3 luciferase reporter, luminescence; cell line lacks STAT1; inhibition, % at 5.7 µM; 45% of 1,200 active; AID 1265;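 active = inhibition above the hit cutoff computed for the primary STAT3 screen, cut at about 44% in these data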;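 note: 0% = IL-6 plus DMSO and 100% = IL-6 plus nifuroxazide control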
# NFkB inh 2 – counter-screen for STAT3 inhibitors: NF-kappaB inhibition | HEK293T NF-kB luciferase reporter, TNF-alpha induced | inhibition, % at 5.7 µM | 36% of 1,200 active | shares compounds with STAT3 inh-1;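 active = inhibition above the mean of solvent-only control wells plus 3 SD, cutoff set per campaign, cut at about 13% in these data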;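 note: 0% = TNF-alpha with DMSO and 100% = TNF-alpha with MG high control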
# STAT1 inh 2 – inhibits STAT1, counter-screen to STAT3 inhibitors. shares compounds with STAT3 inh-1. AID 1317. 27% of 1,200 active. inhibition, % at 5.7 µM. NIH 3T3 STAT1-luciferase reporter, IFN-gamma induced, luminescence;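 active = inhibition above the mean plus 3 SD of solvent-only control wells, limit set per screening run, cut at about 16% in these data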;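 note: 0% = DMSO with IFN-gamma and 100% = nifuroxazide control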
# STAT3 act-2 – STAT3 activation, confirmation assay | U3A STAT3-luciferase reporter, IL-6 potentiation, luminescence; U3A cells lack STAT1; 100 means same as IL-6 alone | shares compounds with STAT3 act-1 | AID 1267 | 64% of 1,200 active | potentiation (% of control), % at 5.7 µM;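 active = percent activation of the STAT3 luciferase reporter above a set limit taken from the earlier primary screen, cut at about 130% in these data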;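 note: 0% = background signal of medium plus substrate and 100% = median of IL-6 with DMSO wells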
# NFkB act 2 – activates NF-kappaB, counter-screen to STAT3 activators; shares compounds with STAT3 act-1; human cells, NF-kappaB reporter activation; activation (% of control), % at 5.7 µM; 11% of 1,200 active; AID 1309; in the data active = activation above about 120%;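 note: reporter induced by TNF-alpha stimulation; 100% = median of stimulated DMSO wells and 0% = no signal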
# STAT1 act-2 – counter-screen for STAT3 activators: STAT1 activation. shares compounds with STAT3 act-1. AID 1318. NIH 3T3 STAT1-luciferase reporter, IFN-gamma, luminescence. 13% of 1,200 active. activation (% of control), % at 5.7 µM;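 active = activation above the solvent-only control well mean plus 3 SD, set per screening run, cut at about 120% in these data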;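 note: 100% = IFN-gamma with DMSO median signal so 100% means no change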
# STAT1 activ conf – STAT1 activation, confirmation assay; shares compounds with STAT1 act-1; 97% of 1,200 active; NIH 3T3 STAT1-luciferase reporter, IFN-gamma potentiation, luminescence; 100% = IFN-gamma EC80 alone, no compound; AID 1262; activation (% of control), % at 5.7 µM;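 active = activation above a set limit carried over from the earlier primary STAT1 screen, cut at about 140% in these data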;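 note: simple ratio to median IFN-gamma plus DMSO wells so 0% means no light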
# NFkB act – activates NF-kappaB, counter-screen to STAT1 activators; shares compounds with STAT1 act-1; HEK293T NF-kB luciferase reporter, TNF-alpha stimulated, luminescence; 100% = TNF-alpha with vehicle only; activation (% of control), % at 5.7 µM; 43% of 1,200 active; AID 1306;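 active = activation above the mean of solvent-only control wells plus 3 SD, set per campaign, cut at about 130% in these data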;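 note: TNF-alpha given at a submaximal dose yielding about 80% of full reporter signal; values are well signal over median control so 100% means no change and 0% no light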
# STAT3 act STAT1c – activates human STAT3, counter-screen to STAT1 activators; 46% of 1,200 active; AID 1316; U3A cells STAT3-luciferase reporter, IL-6, luminescence; cells lack STAT1; 100 = IL-6 alone, no compound effect; activation (% of control), % at 5.7 µM; shares compounds with STAT1 act-1;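 active = activation above the solvent-only control well mean plus 3 SD, set per plate batch, cut at about 110% in these data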;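 note: 0% = no luminescence and 100% = median IL-6 plus DMSO wells; higher means more STAT3 reporter activation so hits are non-selective activators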
# * marks the source's active call; other numbers are inactive results; x = not tested or not shown.
SMILES,STAT3 inh-1,STAT1 inh,APP 5'UTR act,NF-kB neuron act,STAT3 act-1,STAT1 act-1,STAT3 act-2,NFkB act 2,STAT1 act-2,others
Cc1ccc(CSCc2nc3ccccc3[nH]2)cc1,11.1,-3.9,15.9,1.42,97.6,101.6,x,x,x,
OCC1(Cc2ccc(Cl)cc2)CCN(Cc2ccc3nsnc3c2)CC1,1.3,-0.7,3.4,1.17,101.0,98.8,x,x,x,
CNc1cnn(-c2ccc(C)cc2)c(=O)c1Sc1ccc(C)cc1,2.5,-1.5,7.0,0.9,106.4,101.6,x,x,x,
CCCCc1ccc(-c2ccc(C)cc2O)nc1,51.0*,-59.7,203.4*,7.23*,56.7,155.5*,x,x,x,STAT3 inh-2=16.7;NFkB inh 2=-36.7;STAT1 inh 2=-113.0;STAT1 activ conf=197.6*;NFkB act=110.2;STAT3 act STAT1c=85.2
COc1ccc(Cc2nnc(-c3ccccc3)o2)cc1,9.9,-24.0,14.5,1.49,101.7,121.1,x,x,x,
CC(C)(C)C1C/C(=C/c2ccccn2)C(=O)/C(=C/c2ccccn2)C1 (stereo not drawn),48.2*,-131.5,-94.7,0.18,61.7,221.4*,x,x,x,STAT3 inh-2=21.9;NFkB inh 2=52.1*;STAT1 inh 2=-112.8;STAT1 activ conf=198.6*;NFkB act=32.0;STAT3 act STAT1c=72.3
Cc1[nH]n(-c2ccccc2)c(=O)c1/C=C1/C=c2ccccc2=N1,-63.0,-1.9,20.2,1.41,155.8*,100.7,170.3*,100.9,100.1,
CC(C)C1NC(=S)N(Cc2ccccc2)C1=O (stereo not drawn),-46.5,-3.0,-0.5,1.24,142.0*,102.7,98.0,105.3,99.4,
Cn1c(SCC2CCCCC2)nnc1-c1ccncc1,13.7,-0.3,-2.0,1.39,93.8,101.5,x,x,x,
Cc1cc(SCC(=O)c2cc3ccccc3o2)nc2ccccc12,-46.6,4.4,11.4,1.23,145.9*,96.0,149.9*,106.7,95.2,
O=C(Cc1c[nH]c2ccccc12)OCC(=O)c1ccccc1,-35.8,-3.5,-16.1,1.27,136.2*,103.1,132.4,104.4,93.2,
CCOC(=O)c1cc(C(=O)OCC)cc(-n2cc(O)c(C(=O)OCC)n2)c1,17.6,13.9,-6.7,0.7,88.2,87.3,x,x,x,
Cc1cccc(Oc2ccc(NC(=O)c3ccccc3C(=O)O)cc2)c1C,0.2,7.9,5.8,0.91,99.7,92.7,x,x,x,
Cc1ccc(Nc2nc(CSc3nnc(-c4cccs4)o3)cs2)cc1,-0.4,-14.1,8.8,1.63,103.8,113.0,x,x,x,
CN1CCc2c(sc3c2C(=O)NC(c2ccccn2)N3)C1 (stereo not drawn),-0.2,-3.8,7.8,1.01,103.2,103.5,x,x,x,
O=C(Nc1nc2ccccc2[nH]1)c1ccc(F)c(S(=O)(=O)N2CCOCC2)c1,4.2,-19.1,50.8,1.93,95.3,117.4,x,x,x,
CCC/C(=N\NC(=O)CCC(=O)NCc1ccccc1)c1ccccc1,10.1,3.0,3.1,1.17,95.4,94.3,x,x,x,
CC(=O)Nc1ccc(NC(=O)c2ccc(CSc3ccccc3)o2)cc1,-45.2,1.3,28.1,0.98,144.3*,98.7,113.1,105.4,107.3,
O=C(Nc1ccccc1)c1cc2ccccc2o1,43.5*,-48.5,230.4*,8.78*,65.1,153.2*,x,x,x,STAT3 inh-2=10.4;NFkB inh 2=-43.0;STAT1 inh 2=-119.9;STAT1 activ conf=227.4*;NFkB act=134.3*;STAT3 act STAT1c=98.7
COc1cccc(CC2(CO)CCCN(Cc3ccc(C)s3)C2)c1 (stereo not drawn),-0.1,-0.5,10.7,1.17,111.2,99.6,x,x,x,
CC(=O)N1CCc2cc(Br)cc(S(=O)(=O)N3CCN(C(=O)c4ccco4)CC3)c21,-0.6,7.1,15.2,1.02,105.0,93.5,x,x,x,
O=C(Nc1ccncc1)Nc1ccccn1,5.7,-9.0,-2.0,0.98,98.1,108.3,x,x,x,
O=C(NCCSc1c[nH]c2ccccc12)c1c(F)cccc1F,x,-10.0,-1.5,1.21,x,107.8,x,x,x,
COc1ccccc1C(=O)NNC1=C(C(=O)C(F)(F)F)CCC1,-62.7,-3.9,11.2,0.44,150.3*,103.5,127.6,105.5,101.8,
COc1ccc(CCNC(=O)C2CCN(C(=O)c3cccs3)CC2)cc1,10.6,-2.3,6.3,1.15,98.0,100.2,x,x,x,
O=C(O)CCNc1cc2ccccc2cc1C(=O)O,-45.5,-1.2,-22.3,1.06,142.3*,99.5,97.4,105.7,104.7,
CC1C/C(=C/c2ccccn2)C(=O)/C(=C/c2ccccn2)C1 (stereo not drawn),55.9*,-142.3,-97.5,0.15,53.2,234.8*,x,x,x,STAT3 inh-2=35.5;NFkB inh 2=-18.7;STAT1 inh 2=-45.0;STAT1 activ conf=120.4;NFkB act=87.3;STAT3 act STAT1c=79.2
CCOc1ccc(NC(=O)C(C)Oc2ccccc2C(=O)Nc2ccc(C)c(Cl)c2)cc1 (stereo not drawn),-61.2,-9.6,-12.6,1.09,149.0*,108.7,137.0*,110.8,102.5,
Cc1ccc2nc(NC(=S)NC(=O)c3cccs3)sc2c1,-62.2,-23.1,242.7*,5.45*,163.3*,120.8,171.1*,125.8*,132.1*,
CCOC(=O)c1cnc(-c2ccccc2)nc1N(C)C,-86.8,-17.9,92.2,1.86,173.0*,116.5,154.6*,116.3,136.4*,
